Results pooled from the literature.
Each line is one published result; the experiments were not run side by side.
PDE10A: cAMP and cAMP-inhibited cGMP 3',5'-cyclic phosphodiesterase 10A (PDE10A, Homo sapiens, UniProt Q9Y233)
DRD3: D(3) dopamine receptor (DRD3, Homo sapiens, UniProt P35462)

CCCCC(=O)Nc1ccc(-c2ccc3ncn(CCC)c(=O)c3c2)cn1 — remaining binding (Leukocyte tyrosine kinase receptor (LTK, Homo sapiens, UniProt P29376); binding, competition with immobilised ligand; 0.5 µM): 100%
COc1ccc(Cc2ccnc3ccccc23)cc1OC — inhibition (PDE10A; enzyme activity, inhibitor, FP; 0.1 µM): 11%
Cc1[nH]c(C)c(S(=O)(=O)Nc2cc(Cl)cc(Cl)c2Cl)c1C(=O)N1CCC(F)(F)C1 — Emax (DRD3; β-arrestin recruitment, agonist; 90 min): 103%
CCOC(=O)[C@@]12C[C@@H]1[C@@H](n1cnc3c(NCCCCc4ccccc4)nc(C#Cc4ccc(Cl)s4)nc31)[C@H](O)[C@@H]2O — inhibition (Sodium-dependent dopamine transporter (SLC6A3, Homo sapiens, UniProt Q01959); ligand displacement, radioligand; 10 µM): 9%
COc1ccc2nccc(Cc3cccc(-c4ccccc4)c3)c2c1 — inhibition (PDE10A; enzyme activity, inhibitor, FP; 0.1 µM): 5%
[2H]C1([2H])CCC([2H])([2H])N1C(=O)c1c(C)[nH]c(C)c1S(=O)(=O)Nc1ccc(C(F)(F)F)c(Cl)c1 — Emax (DRD3; β-arrestin recruitment, agonist; 90 min): 92%
COc1cc2ccnc(C(=O)c3cccc4ccccc34)c2cc1OC — inhibition (PDE10A; enzyme activity, inhibitor, FP; 0.1 µM): 0%
Cc1[nH]c(C)c(S(=O)(=O)Nc2ccc(Cl)c(C(F)(F)F)c2)c1C(=O)N1CCC(F)(F)C1 — Emax (DRD3; β-arrestin recruitment, agonist; 90 min): 109%
COc1ccc2oc(-c3ccc4nc(N)oc4c3)c/c(=N\c3ccccc3NC(=O)CCN)c2c1 — remaining binding (Discoidin domain-containing receptor 2 (DDR2, Homo sapiens, UniProt Q16832); binding; 1 µM): 85%
C1=C/COCc2cc(ccc2OCCN2CCCC2)Nc2nccc(n2)-c2cccc(c2)COC/1 — remaining binding (AP2-associated protein kinase 1 (AAK1, Homo sapiens, UniProt Q2M2I8); binding; 0.1 µM): 52%
Cc1[nH]c(C)c(S(=O)(=O)Nc2ccc(C(F)(F)F)c(Cl)c2)c1C(=O)N1C[C@@H](F)[C@H](F)C1 (relative stereo) — Emax (DRD3; β-arrestin recruitment, agonist; 90 min): 101%
COc1ccc(Cc2nccc3cc(OC)c(OC)cc23)cc1 — inhibition (PDE10A; enzyme activity, inhibitor, FP; 0.1 µM): 38%
